Data reported in ChEMBL document CHEMBL1127368, “Selective kappa-opioid agonists: synthesis and structure-activity relationships of piperidines incorporating on oxo-containing acyl group” (J Med Chem, 1994).

How the values were obtained:
Mus musculus [1] = experiment: Tested for in vivo antinociceptive activity in mouse abdominal constriction assay; format: functional; details: Abdomen
How it was run: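 Mice of 20-35 g. Abdominal constriction induced with phenyl-p-benzoquinone. Ten animals per dose. ED50 with 95% confidence intervals obtained by regression analysis.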

Mus musculus [2] = experiment: Tested for in vivo antinociceptive activity in mouse tail-flick assay; format: functional
How it was run: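 Tail-flick antinociception in mice of 20-35 g. Ten animals per dose. ED50 with 95% confidence intervals obtained by probit analysis.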

Mus musculus [3] = experiment: Tested for in vivo locomotor impairment/sedation in mouse rotarod test; format: functional
How it was run: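 Locomotor impairment/sedation measured on a rotarod in mice of 20-35 g. Ten animals per dose. ED50 with 95% confidence intervals obtained by regression analysis.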

[4] = target: Kappa-type opioid receptor (Mus musculus, UniProt P33534); experiment: Evaluated for the binding affinity at kappa receptor
Mu-type opioid receptor = Mu-type opioid receptor (Mus musculus, UniProt P42866); experiment: Evaluated for the binding affinity at mu receptor
[5] = target: Delta-type opioid receptor (Mus musculus, UniProt P32300); experiment: Evaluated for the binding affinity at delta receptor
Rattus norvegicus [6] = experiment: Tested for in vivo antinociceptive activity in rat abdominal constriction; format: functional; details: Abdomen
How it was run: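 Male SD rats, 180-350 g. Abdominal constriction induced with phenyl-p-benzoquinone. Ten animals per dose. ED50 with 95% confidence intervals obtained by probit analysis.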

Rattus norvegicus [7] = experiment: Tested for in vivo locomotor impairment/sedation in rat rotarod; format: functional
How it was run: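 Male SD rats, 180-350 g. Trained in six 5-min sessions over 2 days. Rotarod accelerated from 3 to 30 rpm across five sessions. Ten animals per dose. ED50 with 95% confidence intervals obtained by regression analysis.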

[8] = target: Sigma non-opioid intracellular receptor 1 (Mus musculus, UniProt O55242); experiment: Evaluated for the binding affinity at sigma receptor
Rattus norvegicus [9] = experiment: Tested for in vivo antinociceptive activity in rat abdominal constriction assay; details: Abdomen

Chain of Kappa-type opioid receptor (P33534 whole entry): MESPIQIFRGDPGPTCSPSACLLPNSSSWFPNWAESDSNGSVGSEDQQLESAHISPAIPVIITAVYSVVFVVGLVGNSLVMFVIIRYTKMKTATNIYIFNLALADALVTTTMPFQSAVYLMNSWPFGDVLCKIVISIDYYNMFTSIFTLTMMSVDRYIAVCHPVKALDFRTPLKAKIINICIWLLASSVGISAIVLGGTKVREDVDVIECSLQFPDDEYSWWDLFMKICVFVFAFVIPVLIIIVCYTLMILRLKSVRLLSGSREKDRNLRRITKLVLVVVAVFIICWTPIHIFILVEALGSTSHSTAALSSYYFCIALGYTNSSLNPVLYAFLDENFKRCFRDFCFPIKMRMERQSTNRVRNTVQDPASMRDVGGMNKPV
Chain of Sigma non-opioid intracellular receptor 1 (O55242 whole entry): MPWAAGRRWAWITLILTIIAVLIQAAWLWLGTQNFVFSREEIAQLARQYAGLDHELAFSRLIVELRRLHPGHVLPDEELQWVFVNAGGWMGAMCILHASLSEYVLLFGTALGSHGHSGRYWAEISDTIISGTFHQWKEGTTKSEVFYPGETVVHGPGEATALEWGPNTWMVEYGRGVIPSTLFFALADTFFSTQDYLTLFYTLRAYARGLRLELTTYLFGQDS
Chain of Delta-type opioid receptor (P32300 whole entry): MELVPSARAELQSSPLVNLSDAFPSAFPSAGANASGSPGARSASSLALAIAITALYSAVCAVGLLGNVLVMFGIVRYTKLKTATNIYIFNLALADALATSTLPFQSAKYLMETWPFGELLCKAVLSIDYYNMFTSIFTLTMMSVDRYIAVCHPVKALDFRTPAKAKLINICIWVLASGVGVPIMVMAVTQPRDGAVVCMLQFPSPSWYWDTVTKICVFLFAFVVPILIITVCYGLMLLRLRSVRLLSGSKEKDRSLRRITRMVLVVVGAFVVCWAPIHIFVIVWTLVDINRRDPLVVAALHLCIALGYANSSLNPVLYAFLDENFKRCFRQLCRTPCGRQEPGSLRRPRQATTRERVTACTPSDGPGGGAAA
Chain of Mu-type opioid receptor (P42866 whole entry): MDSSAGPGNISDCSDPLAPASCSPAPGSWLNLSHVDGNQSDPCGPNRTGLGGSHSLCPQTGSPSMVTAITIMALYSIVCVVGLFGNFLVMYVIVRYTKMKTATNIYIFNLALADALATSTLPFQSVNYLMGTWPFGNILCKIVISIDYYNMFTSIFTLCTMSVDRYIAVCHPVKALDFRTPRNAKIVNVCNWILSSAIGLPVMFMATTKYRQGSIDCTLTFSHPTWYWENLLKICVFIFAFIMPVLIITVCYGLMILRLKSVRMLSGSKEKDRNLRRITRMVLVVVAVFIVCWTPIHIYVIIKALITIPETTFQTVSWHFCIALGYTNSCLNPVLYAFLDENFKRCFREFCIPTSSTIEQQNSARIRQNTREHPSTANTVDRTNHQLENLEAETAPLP

C=CCN(C)C[C@@H]1CCCCN1C(=O)Cc1ccc2c(c1)CCCC2=O
ED50 (Mus musculus [1]): 0.37 µmol/kg
ED50 (Mus musculus [2]): 3.42 µmol/kg
ED50 (Mus musculus [3]): 8.66 µmol/kg
Ki [4]: 19.2 nM

O=C1CCCc2cc(CC(=O)N3CCCC[C@H]3CN3CCCC3)ccc21
ED50 (Mus musculus [1]): 0.35 µmol/kg
ED50 (Mus musculus [2]): 0.59 µmol/kg
Ki [4]: 7.6 nM

CCCN(C)C[C@@H]1CCCCN1C(=O)Cc1ccc2c(c1)CCCC2=O
ED50 (Mus musculus [1]): 0.62 µmol/kg
ED50 (Mus musculus [2]): 6.81 µmol/kg
ED50 (Mus musculus [3]): 7.99 µmol/kg
Ki [4]: 22.2 nM

O=C(Cc1ccc2c(c1)CCCC2)N1CCCC[C@H]1CN1CCCC1
ED50 (Mus musculus [1]): 0.57 µmol/kg
ED50 (Mus musculus [2]): 2.67 µmol/kg
Ki [4]: 0.81 nM

CC(C)N(C)C[C@@H]1CCCCN1C(=O)Cc1ccc2c(c1)CCCC2=O
ED50 (Mus musculus [1]): 0.22 µmol/kg
ED50 (Mus musculus [2]): 1.2 µmol/kg
ED50 (Mus musculus [3]): 1.02 µmol/kg
Ki [4]: 4.07 nM

O=C1CCCc2ccc(CC(=O)N3CCCC[C@H]3CN3CCCC3)cc21
ED50 (Mus musculus [1]): ~1 µmol/kg
ED50 (Mus musculus [2]): > 3 µmol/kg
Ki [4]: 5.61 nM

CCN(C)C[C@@H]1CCCCN1C(=O)Cc1ccc2c(c1)CCCC2=O
ED50 (Mus musculus [1]): 0.18 µmol/kg
ED50 (Mus musculus [2]): 1.77 µmol/kg
ED50 (Mus musculus [3]): 2.3 µmol/kg
Ki [4]: 10.3 nM

CN(C[C@@H]1CCCCN1C(=O)Cc1ccc2c(c1)CCCC2=O)C1CCCC1
ED50 (Mus musculus [1]): 0.55 µmol/kg
ED50 (Mus musculus [2]): 6.34 µmol/kg
ED50 (Mus musculus [3]): 10 µmol/kg
Ki [4]: 20 nM

CCN(CC)C[C@@H]1CCCCN1C(=O)Cc1ccc2c(c1)CCCC2=O
ED50 (Mus musculus [1]): 1.2 µmol/kg
ED50 (Mus musculus [2]): 12.6 µmol/kg
ED50 (Mus musculus [3]): 23.7 µmol/kg
Ki [4]: 80.3 nM

CN(C)C[C@@H]1CCCCN1C(=O)Cc1ccc2c(c1)CCCC2=O
ED50 (Mus musculus [1]): 0.47 µmol/kg
ED50 (Mus musculus [2]): 2.15 µmol/kg
ED50 (Mus musculus [3]): 5.1 µmol/kg
Ki (Mu-type opioid receptor): 6790 nM
Ki [4]: 47 nM
Ki [5]: > 100 nM
ED50 (Rattus norvegicus [6]): 0.73 µmol/kg
ED50 (Rattus norvegicus [7]): 26.5 µmol/kg
Ki [8]: 1210 nM

CN(C[C@@H]1CCCCN1C(=O)Cc1ccc2c(c1)CCCC2=O)C1CC1
ED50 (Mus musculus [1]): 0.4 µmol/kg
ED50 (Mus musculus [2]): 7.85 µmol/kg
ED50 (Mus musculus [3]): 13.7 µmol/kg
Ki [4]: 52.1 nM

CN(CC1CC1)C[C@@H]1CCCCN1C(=O)Cc1ccc2c(c1)CCCC2=O
ED50 (Mus musculus [1]): 1.36 µmol/kg
ED50 (Mus musculus [2]): 16.5 µmol/kg
ED50 (Mus musculus [3]): 16.6 µmol/kg
Ki [4]: 30.4 nM

C#CCN(C)C[C@@H]1CCCCN1C(=O)Cc1ccc2c(c1)CCCC2=O
ED50 (Mus musculus [1]): 0.16 µmol/kg
ED50 (Mus musculus [2]): 5.11 µmol/kg
ED50 (Mus musculus [3]): 4.12 µmol/kg
Ki [4]: 6.24 nM

O=C1CCCCc2cc(CC(=O)N3CCCC[C@H]3CN3CCCC3)ccc21
ED50 (Mus musculus [1]): > 1.5 µmol/kg
ED50 (Mus musculus [2]): > 3 µmol/kg
Ki [4]: 5.44 nM

CN(C[C@@H]1CCCCN1C(=O)Cc1ccc2c(c1)CCCC2=O)C(C)(C)C
ED50 (Mus musculus [2]): > 30 µmol/kg
Ki [4]: > 100 nM

CN(C[C@@H]1CCCCN1C(=O)Cc1ccc2c(c1)CCCC2=O)C1CCC1
ED50 (Mus musculus [1]): 0.34 µmol/kg
ED50 (Mus musculus [2]): 1.45 µmol/kg
ED50 (Mus musculus [3]): 3.32 µmol/kg
Ki [4]: 34.8 nM

O=C1CCc2cc(CC(=O)N3CCCC[C@H]3CN3CCCC3)ccc21
ED50 (Mus musculus [1]): > 1.5 µmol/kg
ED50 (Mus musculus [2]): > 30 µmol/kg
Ki [4]: 7.93 nM

O=C1CCCc2sc(CC(=O)N3CCCC[C@H]3CN3CCCC3)cc21
ED50 (Mus musculus [1]): 1.41 µmol/kg
ED50 (Mus musculus [2]): 13.5 µmol/kg
Ki [4]: 6.54 nM

O=C(Cc1ccc(C(F)(F)F)cc1)N1CCCC[C@H]1CN1CCCC1
ED50 (Mus musculus [1]): 0.1 µmol/kg
ED50 (Mus musculus [2]): 0.32 µmol/kg
ED50 (Mus musculus [3]): 0.28 µmol/kg
Ki [4]: 0.64 nM
ED50 (Rattus norvegicus [6]): 0.11 µmol/kg
ED50 (Rattus norvegicus [7]): 0.35 µmol/kg

CN1CC[C@]23c4c5ccc(O)c4O[C@H]2[C@@H](O)C=C[C@H]3[C@H]1C5 [MORPHINE]
ED50 (Mus musculus [1]): 1.34 µmol/kg
ED50 (Mus musculus [2]): 9.8 µmol/kg
ED50 (Rattus norvegicus [9]): 0.86 µmol/kg
